Key:
[1] = target: Adrenergic receptor beta (Rattus norvegicus) (UniProt P18090+P10608+P26255); assay: Beta agonist activity against heart rate in rats; type: functional, tissue-based
How it was run: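 Rats anesthetized with pentobarbitone sodium (75 mg/kg ip) and reserpinized 20-24 h earlier (5 mg/kg ip). Single iv doses into tail vein, up to 20 animals. Blood pressure and heart rate recorded; ED30 = dose giving 30 beats/min heart-rate rise, with 95% confidence limits from log dose-response linear regression.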

[2] = target: Beta-2 adrenergic receptor (Rattus norvegicus) (UniProt P10608); assay: Beta-2 adrenergic receptor antagonism in rats anesthetized with pentobarbitone sodium (75 mg/kg ip)
[3] = target: Beta-1 adrenergic receptor (Rattus norvegicus) (UniProt P18090); assay: Inhibition of isoprenaline induced tachycardia in anaesthetised rats.; type: functional
How it was run: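 Pentobarbitone-anesthetized rats (75 mg/kg ip), bilaterally vagotomized, tracheal cannula. Isoprenaline given via right femoral vein; carotid blood pressure and tachograph heart rate recorded. Test compound injected 5 min after isoprenaline, cumulative doses up to 2 mg/kg. ED50 (50% reduction of control isoprenaline response) with 95% confidence limits by linear regression of log dose-response.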

[4] = Acid dissociation constant was determined; type: ADME
[5] = target: Beta-2 adrenergic receptor (Rattus norvegicus) (UniProt P10608); assay: Inhibition of isoprenaline induced […] response in anaesthetised rats.

Chain of Beta-2 adrenergic receptor (Rattus norvegicus) (P10608 whole entry, looked up): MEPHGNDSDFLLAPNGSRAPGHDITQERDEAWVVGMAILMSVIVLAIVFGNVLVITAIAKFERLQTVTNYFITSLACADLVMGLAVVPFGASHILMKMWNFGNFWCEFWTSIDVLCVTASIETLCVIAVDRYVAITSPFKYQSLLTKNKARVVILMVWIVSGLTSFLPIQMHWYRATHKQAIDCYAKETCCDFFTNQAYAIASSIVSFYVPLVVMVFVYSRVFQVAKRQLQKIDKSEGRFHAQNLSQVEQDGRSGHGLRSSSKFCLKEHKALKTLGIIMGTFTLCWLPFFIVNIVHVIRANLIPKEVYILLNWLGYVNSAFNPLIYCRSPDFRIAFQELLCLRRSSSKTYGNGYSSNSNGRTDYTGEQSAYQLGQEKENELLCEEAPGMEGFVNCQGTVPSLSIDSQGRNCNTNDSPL
Chain of Beta-1 adrenergic receptor (Rattus norvegicus) (P18090 whole entry, looked up): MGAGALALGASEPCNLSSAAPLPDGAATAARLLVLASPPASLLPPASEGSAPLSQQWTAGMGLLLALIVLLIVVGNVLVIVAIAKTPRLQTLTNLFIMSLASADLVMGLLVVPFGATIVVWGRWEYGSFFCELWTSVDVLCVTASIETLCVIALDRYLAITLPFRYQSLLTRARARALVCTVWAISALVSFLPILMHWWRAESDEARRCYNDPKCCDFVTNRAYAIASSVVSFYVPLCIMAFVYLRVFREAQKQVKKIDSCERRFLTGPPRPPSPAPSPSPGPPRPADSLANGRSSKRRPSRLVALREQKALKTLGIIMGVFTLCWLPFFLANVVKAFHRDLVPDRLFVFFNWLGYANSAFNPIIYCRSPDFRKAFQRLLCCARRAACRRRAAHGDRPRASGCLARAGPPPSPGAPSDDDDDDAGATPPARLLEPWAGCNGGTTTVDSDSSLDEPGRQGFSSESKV

| ED50 [2] | ED50 [3] | pKa [4] | ED50 [5] | Structure (SMILES) | ED30 [1] |
| --- | --- | --- | --- | --- | --- |
| > 2 mg/kg | 0.598 mg/kg |  |  | CC(C)NCC(O)COc1ccc(Cn2cccn2)cc1 (centres undefined) | > 1000 µg/kg |
| > 2 mg/kg | 0.17 mg/kg | 3.2 |  | CC(C)NCC(O)COc1ccc(OCCn2cncn2)cc1 (centres undefined) | > 1000 µg/kg |
| > 2 mg/kg | 0.783 mg/kg |  |  | CC(C)NCC(O)COc1ccc(CCCn2cccn2)cc1 (centres undefined) | > 1000 µg/kg |
| > 1 mg/kg | 0.62 mg/kg | 7.2 |  | CC(C)NCC(O)COc1ccc(Cn2ccnc2)cc1 (centres undefined) | > 1000 µg/kg |
| > 2 mg/kg | 0.263 mg/kg |  |  | CC(C)NCC(O)COc1ccc(OCCn2ncc3ccccc32)cc1 (centres undefined) | > 1000 µg/kg |
| > 2 mg/kg | 0.233 mg/kg | 3.2 |  | CC(C)NCC(O)COc1ccc(CCn2cncn2)cc1 (centres undefined) | > 1000 µg/kg |
| 1.04 mg/kg | 0.067 mg/kg |  |  | CC(C)(C)NCC(O)COc1ccc(OCCn2cccn2)cc1 (centres undefined) | 154 µg/kg |
|  | 0.028 mg/kg | 2 | > 2 mg/kg | CC(C)NCC(O)COc1ccc(OCn2cccn2)cc1 (centres undefined) | > 1000 µg/kg |
| > 2 mg/kg | 0.97 mg/kg |  |  | CC(C)NCC(O)COc1ccc(OCCn2ccnc2)cc1 (centres undefined) | > 1000 µg/kg |
| > 2 mg/kg | 0.209 mg/kg | 2 |  | CC(C)NCC(O)COc1ccc(CCn2cccn2)cc1 (centres undefined) | > 1000 µg/kg |
| > 2 mg/kg | 0.68 mg/kg |  |  | CC(C)NCC(O)COc1ccc(OCCCn2cncn2)cc1 (centres undefined) | > 1000 µg/kg |
| > 2 mg/kg | 0.16 mg/kg |  |  | CC(C)NCC(O)COc1ccc(OCCn2cc(-c3ccccc3)cn2)cc1 (centres undefined) | > 1000 µg/kg |
| > 2 mg/kg | 0.327 mg/kg |  |  | CC(C)NCC(O)COc1ccc(SCn2cccn2)cc1 (centres undefined) | > 1000 µg/kg |
| > 2 mg/kg | 0.057 mg/kg |  |  | CC(C)NCC(O)COc1ccc(OCCn2nc3c(n2)CCCC3)cc1 (centres undefined) | > 1000 µg/kg |
| 0.988 mg/kg | 0.05 mg/kg |  |  | CC(C)NCC(O)COc1ccc(OCCn2nc3ccccc3n2)cc1 (centres undefined) | > 1000 µg/kg |
| > 2 mg/kg | 0.014 mg/kg | < 1 |  | CC(C)NCC(O)COc1ccc(OCCn2nccn2)cc1 (centres undefined) | 14 µg/kg |
| 0.523 mg/kg | 0.024 mg/kg | < 0.6 |  | CC(C)NCC(O)COc1ccc(OCCn2cc(Cl)cn2)cc1 (centres undefined) | 194 µg/kg |
| > 2 mg/kg | 1.27 mg/kg |  |  | CC(C)NCC(O)COc1ccc(OCCn2nnc3ccccc32)cc1 (centres undefined) | > 1000 µg/kg |
|  | 0.011 mg/kg | < 1 | > 2 mg/kg | CC(C)NCC(O)COc1ccc(OCn2nccn2)cc1 (centres undefined) | 19 µg/kg |
|  | 0.04 mg/kg | 1.25 | > 2 mg/kg | CC(C)NCC(O)COc1ccc(OCn2ccnn2)cc1 (centres undefined) | 50 µg/kg |
| > 2 mg/kg | 0.05 mg/kg | 2 |  | CC(C)NCC(O)COc1ccc(OCCn2cccn2)cc1 (centres undefined) | > 1000 µg/kg |
| > 2 mg/kg | 0.334 mg/kg |  |  | CC(C)NCC(O)COc1ccc(OCCCn2cccn2)cc1 (centres undefined) | > 1000 µg/kg |
| > 1 mg/kg | 0.186 mg/kg |  |  | CC(C)NCC(O)COc1ccc(CCn2ccnc2)cc1 (centres undefined) | > 1000 µg/kg |
|  | 0.004 mg/kg | < 0.6 | 2.43 mg/kg | CC(C)NCC(O)COc1ccc(OCn2cc(Cl)cn2)cc1 (centres undefined) | 7 µg/kg |
| > 2 mg/kg | 0.687 mg/kg |  |  | CC(C)NCC(O)COc1ccc(OCCn2cnc3ccccc32)cc1 (centres undefined) | > 1000 µg/kg |
| > 2 mg/kg | 0.128 mg/kg |  |  | CC(C)NCC(O)COc1ccc(SCCn2cccn2)cc1 (centres undefined) | > 1000 µg/kg |

Reference: ChEMBL document CHEMBL1122761, “Beta 1-selective adrenoceptor antagonists. 3. 4-Azolyl-linked phenoxypropanolamines” (J Med Chem, 1984)
